Reference: ChEMBL document CHEMBL3352365, “Formononetin attenuates osteoclastogenesis via suppressing the RANKL-induced activation of NF-κB, c-Fos, and nuclear factor of activated T-cells cytoplasmic 1 signaling pathway” (J Nat Prod, 2014)
Each block holds one compound with its values, some of them ahead of it. Calls of active or inactive are those of the source. No cut-off for these calls is given here.

Columns and labels:
[1] = biological target: T1, Tumor necrosis factor ligand superfamily member 11 (Mus musculus) (UniProt O35235); test: Inhibition of RANKL-induced NFATc1 protein expression in ICR mouse BMMC at 1 to 20 uM incubated for 12 hrs by Western blotting method; type: functional
T1 sequence (whole entry): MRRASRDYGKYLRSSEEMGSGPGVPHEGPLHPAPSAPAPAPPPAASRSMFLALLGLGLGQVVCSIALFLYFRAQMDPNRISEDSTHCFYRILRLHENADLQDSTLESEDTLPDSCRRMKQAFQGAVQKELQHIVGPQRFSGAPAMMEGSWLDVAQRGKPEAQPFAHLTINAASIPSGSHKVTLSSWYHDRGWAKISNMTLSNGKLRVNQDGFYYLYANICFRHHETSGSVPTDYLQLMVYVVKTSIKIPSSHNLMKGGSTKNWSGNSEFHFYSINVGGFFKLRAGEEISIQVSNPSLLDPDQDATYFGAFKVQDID

[2] = biological target: T1, Tumor necrosis factor ligand superfamily member 11 (Mus musculus); test: Inhibition of RANKL-induced c-FOS protein expression in ICR mouse BMMC at 1 to 20 uM incubated for 12 hrs by Western blotting method; type: functional
[3] = biological target: T1, Tumor necrosis factor ligand superfamily member 11 (Mus musculus); test: Inhibition of RANKL-stimulated JNK in ICR mouse BMMC assessed as reduction in c-Jun phosphorylation at 1 to 20 uM incubated for 12 hrs by Western blotting method
BMMC [4] = test: Inhibition of RANKL/M-CSF-stimulated osteoclastogenesis in ICR mouse BMMC assessed as reduction in TRAP positive multinucleated cells at 1 to 20 uM incubated for 7 days by light microscopy; type: functional
Method in brief: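 JNK inhibitor SP600125 used as reference. For blots, BMMs were incubated with RANKL 100 ng/mL for 12 h, then SP600125 for 4 h; lysates probed for phospho-c-Jun, c-Jun, c-Fos and NFATc1, with β-actin as control. For TRAP counts, BMMs were given RANKL 1 h, then SP600125 (1, 10, 20 μM) with M-CSF 30 ng/mL.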

BMMC [5] = test: (§1) Inhibition of RANKL/M-CSF-stimulated IL-1beta protein expression in ICR mouse BMMC at 1 to 10 uM incubated for 48 hrs by ELISA method relative to untreated control; type: functional
Method in brief: (§2)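 BMMs (3 × 10^5 cells/well) prestimulated with RANKL 100 ng/mL for 1 h, then treated (1, 5, 10 μM) with M-CSF 30 ng/mL. Cytokines and chemokines in culture medium measured by ELISA. Methods give 7 days of treatment; legend gives 48 h. Mean ± SEM of two independent experiments; Student's t test.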

[6] = as §1; type: functional; method in brief: as §2
[7] = biological target: MAP kinase p38 (Mus musculus) (UniProt P47811+O08911+Q9WUI1+Q9Z1B7); test: Inhibition of RANKL-stimulated p38 phosphorylation in ICR mouse BMMC at 1 to 10 uM incubated for 12 hrs by Western blotting method; type: protein assay
Method in brief: (§3)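 BMMs stimulated with RANKL (100 ng/mL) for 1 h, then treated for 12 h. Whole-cell lysates run on 10% SDS-PAGE and probed (1:1000) for phospho- and total AKT, ERK, JNK and p38, with ECL detection. Blots representative of at least two experiments.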

[8] = biological target: T2, Nuclear factor NF-kappa-B complex (Homo sapiens) (UniProt Q00653+P19838+Q04206); test: Inhibition of RANKL-stimulated NFkappaB (unknown origin) expressed in ICR mouse BMMC assessed as reduction in transcriptional activity at 1 to 10 uM incubated for 12 hrs by SEAP based reporter gene assay
Method in brief: (§4)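 BMMs (5 × 10^5 cells/well) stimulated with RANKL 100 ng/mL for 1 h, then transfected (Lipofectamine 2000) with 300 ng pNF-κB-SEAP-NPT (four NF-κB sites) or control SEAP-NPT. After 24 h, treated (0, 1, 5, 10 μM) for 12 h at 37 °C with M-CSF and RANKL. Supernatant SEAP fluorescence read at ex 360/em 449 nm, given as % of control. Two experiments.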

[9] = biological target: T1, Tumor necrosis factor ligand superfamily member 11 (Mus musculus); test: Inhibition of RANKL-stimulated ERK phosphorylation in ICR mouse BMMC at 1 to 10 uM incubated for 12 hrs by Western blotting method; method in brief: as §3
[10] = biological target: RAC-alpha serine/threonine-protein kinase (Mus musculus) (UniProt P31750); test: Inhibition of RANKL-stimulated AKT phosphorylation in ICR mouse BMMC at 1 to 10 uM incubated for 12 hrs by Western blotting method; method in brief: as §3
BMMC [11] = test: (§5) Inhibition of RANKL/M-CSF-stimulated MIP-1alpha protein expression in ICR mouse BMMC at 1 to 10 uM incubated for 48 hrs by ELISA method relative to untreated control; type: functional; method in brief: as §2
[12] = as §5; type: functional; method in brief: as §2
[13] = biological target: T1, Tumor necrosis factor ligand superfamily member 11 (Mus musculus); test: Inhibition of RANKL-induced NFATc1 mRNA expression in ICR mouse BMMC at 5 uM incubated for 12 hrs by qRT-PCR method; type: functional
Method in brief: (§6)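 BMMs stimulated with RANKL (100 ng/mL) for 12 h, then treated at the indicated times and concentrations. c-Fos and NFATc1 mRNA quantified by real-time PCR.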

[14] = Toxicity against ICR mouse BMMC assessed as reduction in cell viability up to 100 uM after 72 hrs by WST8 assay
Method in brief: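 BMMs cultured with RANKL (100 ng/mL) and test compound at 0, 1, 5, 10 and 100 μM for 72 h. Viability read by WST-8 (CCK-8) assay.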

[15] = biological target: T1, Tumor necrosis factor ligand superfamily member 11 (Mus musculus); test: Inhibition of RANKL-induced c-FOS mRNA expression in ICR mouse BMMC at 5 uM incubated for 12 hrs by qRT-PCR method; type: functional; method in brief: as §6
BMMC [16] = test: (§7) Inhibition of RANKL/M-CSF-stimulated IL-6 protein expression in ICR mouse BMMC at 1 to 10 uM incubated for 48 hrs by ELISA method relative to untreated control; type: functional; method in brief: as §2
[17] = as §7; type: functional; method in brief: as §2
[18] = biological target: T1, Tumor necrosis factor ligand superfamily member 11 (Mus musculus); test: Inhibition of RANKL-induced c-FOS protein expression in ICR mouse BMMC at 1 to 10 uM incubated for 12 hrs by Western blotting method; type: functional
Method in brief: (§8)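 BMMs prestimulated with RANKL 100 ng/mL for 12 h, then treated at the indicated times and concentrations. Whole-cell lysates (20 μg/lane) run on 10% SDS-PAGE and blotted to nitrocellulose. Probed with anti-c-Fos and anti-NFATc1 (1:1000), β-actin as internal control, ECL detection.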

BMMC [19] = test: (§9) Inhibition of RANKL/M-CSF-stimulated RANTES protein expression in ICR mouse BMMC at 1 to 10 uM incubated for 48 hrs by ELISA method relative to untreated control; type: functional; method in brief: as §2
[20] = as §9; type: functional; method in brief: as §2
[21] = Inhibition of RANKL protein expression in ICR mouse BMMC co-cultured with primary osteoblasts at 1 to 10 uM incubated for 48 hrs by ELISA method relative to untreated control; type: functional
Method in brief: (§10)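 Coculture of BMMs (3 × 10^5 cells/well) with calvarial osteoblasts from 1-day-old mice (2.5 × 10^4 cells/well). Cells prestimulated with RANKL 100 ng/mL for 1 h, then treated for 48 h with M-CSF 30 ng/mL present. RANKL measured in cell lysate and OPG in culture medium, both by ELISA. Mean ± SEM of two independent experiments; Student's t test.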

[22] = biological target: T2, Nuclear factor NF-kappa-B complex (Homo sapiens); test: Inhibition of RANKL-stimulated NFkappaB (unknown origin) expressed in ICR mouse BMMC assessed as reduction in transcriptional activity at 1 to 10 uM incubated for 12 hrs by SEAP based reporter gene assay relative to untreated control; method in brief: as §4
BMMC [23] = test: (§11) Inhibition of RANKL/M-CSF-stimulated TNFalpha protein expression in ICR mouse BMMC at 1 to 10 uM incubated for 48 hrs by ELISA method relative to untreated control; type: functional; method in brief: as §2
[24] = as §11; type: functional; method in brief: as §2
[25] = biological target: T1, Tumor necrosis factor ligand superfamily member 11 (Mus musculus); test: Inhibition of RANKL-induced NFATc1 protein expression in ICR mouse BMMC at 1 to 10 uM incubated for 12 hrs by Western blotting method; type: functional; method in brief: as §8
BMMC [26] = test: (§12) Inhibition of RANKL/M-CSF-stimulated MCP1 protein expression in ICR mouse BMMC at 1 to 10 uM incubated for 48 hrs by ELISA method relative to untreated control; type: functional; method in brief: as §2
[27] = as §12; type: functional; method in brief: as §2
[28] = biological target: T1, Tumor necrosis factor ligand superfamily member 11 (Mus musculus); test: Inhibition of RANKL-stimulated IkappaBalpha degradation in ICR mouse BMMC at 1 to 10 uM incubated for 4 hrs by Western blotting method
[29] = biological target: Transcription factor p65 (Mus musculus) (UniProt Q04207); test: Inhibition of RANKL-stimulated NFkappaB p65 phosphorylation in ICR mouse BMMC at 1 to 10 uM incubated for 4 hrs by Western blotting method
[30] = biological target: T1, Tumor necrosis factor ligand superfamily member 11 (Mus musculus); test: Inhibition of RANKL-stimulated JNK phosphorylation in ICR mouse BMMC at 1 to 10 uM incubated for 12 hrs by Western blotting method; method in brief: as §3
BMMC [31] = test: Inhibition of RANKL/M-CSF-stimulated osteoclastogenesis in ICR mouse BMMC assessed as reduction in TRAP positive multinucleated cells at 1 to 10 uM incubated for 7 days by light microscopy; type: functional
Method in brief: (§13)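 BMMs from 6-week-old ICR mouse femurs/tibiae (M-CSF expanded; 5 × 10^5 cells/well) stimulated with RANKL 100 ng/mL for 1 h, then treated (1, 5, 10 μM) with M-CSF 30 ng/mL for 7 days. Fixed and TRAP-stained; TRAP+ cells with ≥3 nuclei counted by light microscopy. Mean ± SEM, two experiments.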

[32] = Inhibition of RANKL/M-CSF-stimulated osteoclastogenesis in ICR mouse BMMC assessed as reduction in TRAP positive multinucleated cells at 1 to 10 uM incubated for 7 days by light microscopy relative to untreated control; type: functional; method in brief: as §13
Osteoblast = test: Increase in OPG protein expression in RANKL-stimulated mouse primary osteoblasts co-cultured with ICR mouse BMMC at 1 to 10 uM incubated for 48 hrs by ELISA method relative to untreated control; type: functional; method in brief: as §10
BMMC [33] = test: Inhibition of RANKL protein expression in ICR mouse BMMC co-cultured with primary osteoblasts at 1 to 10 uM incubated for 48 hrs by ELISA method; type: functional; method in brief: as §10

T2 sequence (P19838 whole entry, looked up): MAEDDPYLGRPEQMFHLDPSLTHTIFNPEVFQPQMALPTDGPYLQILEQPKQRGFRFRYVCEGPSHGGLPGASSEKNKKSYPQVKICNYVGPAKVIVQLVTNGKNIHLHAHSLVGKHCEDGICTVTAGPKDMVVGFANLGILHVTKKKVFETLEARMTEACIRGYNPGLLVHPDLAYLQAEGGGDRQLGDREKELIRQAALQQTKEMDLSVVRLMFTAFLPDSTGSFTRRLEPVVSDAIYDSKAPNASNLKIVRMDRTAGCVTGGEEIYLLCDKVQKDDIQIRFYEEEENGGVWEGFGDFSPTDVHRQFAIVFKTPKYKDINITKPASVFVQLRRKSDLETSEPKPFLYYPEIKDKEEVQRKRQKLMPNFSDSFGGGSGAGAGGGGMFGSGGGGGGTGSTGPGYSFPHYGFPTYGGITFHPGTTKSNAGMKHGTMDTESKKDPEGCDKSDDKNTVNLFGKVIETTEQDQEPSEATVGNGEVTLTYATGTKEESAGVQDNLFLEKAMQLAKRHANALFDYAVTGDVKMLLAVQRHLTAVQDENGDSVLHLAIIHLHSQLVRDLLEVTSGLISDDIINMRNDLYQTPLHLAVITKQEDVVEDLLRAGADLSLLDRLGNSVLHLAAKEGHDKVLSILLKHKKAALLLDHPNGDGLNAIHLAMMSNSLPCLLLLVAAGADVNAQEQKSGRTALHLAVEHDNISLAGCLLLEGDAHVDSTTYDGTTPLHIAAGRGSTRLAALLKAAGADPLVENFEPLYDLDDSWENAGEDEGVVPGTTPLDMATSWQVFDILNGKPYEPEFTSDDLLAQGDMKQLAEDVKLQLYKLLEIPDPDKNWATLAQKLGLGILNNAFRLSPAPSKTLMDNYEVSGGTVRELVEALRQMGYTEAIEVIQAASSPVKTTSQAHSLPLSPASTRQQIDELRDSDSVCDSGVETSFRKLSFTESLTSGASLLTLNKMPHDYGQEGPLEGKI
T2 sequence (Q00653 whole entry, looked up): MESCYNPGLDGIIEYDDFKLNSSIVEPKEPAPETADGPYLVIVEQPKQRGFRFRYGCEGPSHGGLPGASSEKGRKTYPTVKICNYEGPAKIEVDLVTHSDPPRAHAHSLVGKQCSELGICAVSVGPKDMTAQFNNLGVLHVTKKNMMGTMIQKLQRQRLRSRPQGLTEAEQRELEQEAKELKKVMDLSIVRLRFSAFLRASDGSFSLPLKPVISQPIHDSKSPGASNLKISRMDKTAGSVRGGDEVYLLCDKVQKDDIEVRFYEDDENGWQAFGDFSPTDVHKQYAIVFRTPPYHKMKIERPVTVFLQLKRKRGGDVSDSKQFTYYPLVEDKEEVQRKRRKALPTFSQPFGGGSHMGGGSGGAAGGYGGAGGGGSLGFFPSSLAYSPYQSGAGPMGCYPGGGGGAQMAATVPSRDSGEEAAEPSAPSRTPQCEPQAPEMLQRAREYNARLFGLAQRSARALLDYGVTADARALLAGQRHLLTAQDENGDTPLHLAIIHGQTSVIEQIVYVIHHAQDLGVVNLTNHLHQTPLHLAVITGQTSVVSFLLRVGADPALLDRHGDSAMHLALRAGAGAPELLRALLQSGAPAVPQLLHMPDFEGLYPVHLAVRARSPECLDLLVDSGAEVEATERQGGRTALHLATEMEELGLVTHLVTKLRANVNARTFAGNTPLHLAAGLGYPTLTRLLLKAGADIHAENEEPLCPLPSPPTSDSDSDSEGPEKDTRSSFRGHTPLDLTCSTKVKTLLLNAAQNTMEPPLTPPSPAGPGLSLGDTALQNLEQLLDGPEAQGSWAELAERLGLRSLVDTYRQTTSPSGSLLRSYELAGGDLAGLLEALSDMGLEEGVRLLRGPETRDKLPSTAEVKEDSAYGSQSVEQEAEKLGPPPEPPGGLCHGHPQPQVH
T2 sequence (Q04206 whole entry, looked up): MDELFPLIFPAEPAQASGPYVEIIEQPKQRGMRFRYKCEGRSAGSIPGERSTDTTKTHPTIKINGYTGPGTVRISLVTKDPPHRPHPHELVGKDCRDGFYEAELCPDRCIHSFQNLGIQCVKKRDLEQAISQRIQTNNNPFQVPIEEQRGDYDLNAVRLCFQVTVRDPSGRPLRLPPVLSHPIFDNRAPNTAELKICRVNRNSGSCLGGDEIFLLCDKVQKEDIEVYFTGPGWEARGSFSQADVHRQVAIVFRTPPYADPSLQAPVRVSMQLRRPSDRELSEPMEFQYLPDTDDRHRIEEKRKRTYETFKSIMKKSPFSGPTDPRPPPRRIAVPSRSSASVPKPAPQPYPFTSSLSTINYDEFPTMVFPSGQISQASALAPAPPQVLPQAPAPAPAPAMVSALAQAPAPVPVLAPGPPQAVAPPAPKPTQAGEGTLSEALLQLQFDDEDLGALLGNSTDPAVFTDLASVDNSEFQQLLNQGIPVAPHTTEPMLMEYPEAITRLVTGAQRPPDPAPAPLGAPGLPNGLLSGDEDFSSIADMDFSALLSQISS
Chain of Transcription factor p65 (Mus musculus) (Q04207 whole entry): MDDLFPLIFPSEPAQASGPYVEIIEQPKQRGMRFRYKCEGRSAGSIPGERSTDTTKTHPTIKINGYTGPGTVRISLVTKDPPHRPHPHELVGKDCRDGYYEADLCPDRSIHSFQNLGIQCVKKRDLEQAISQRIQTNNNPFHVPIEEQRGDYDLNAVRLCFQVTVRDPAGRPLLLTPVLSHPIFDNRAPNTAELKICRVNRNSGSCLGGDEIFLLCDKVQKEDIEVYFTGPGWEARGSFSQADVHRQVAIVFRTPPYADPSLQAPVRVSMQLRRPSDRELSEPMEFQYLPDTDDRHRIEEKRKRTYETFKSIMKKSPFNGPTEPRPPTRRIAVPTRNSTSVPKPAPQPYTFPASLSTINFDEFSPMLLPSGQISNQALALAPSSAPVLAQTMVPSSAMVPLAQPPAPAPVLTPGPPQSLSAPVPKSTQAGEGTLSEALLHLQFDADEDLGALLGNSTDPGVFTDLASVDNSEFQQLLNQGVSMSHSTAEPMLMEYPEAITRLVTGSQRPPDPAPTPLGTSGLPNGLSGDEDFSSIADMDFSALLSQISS
Chain of RAC-alpha serine/threonine-protein kinase (Mus musculus) (P31750 whole entry): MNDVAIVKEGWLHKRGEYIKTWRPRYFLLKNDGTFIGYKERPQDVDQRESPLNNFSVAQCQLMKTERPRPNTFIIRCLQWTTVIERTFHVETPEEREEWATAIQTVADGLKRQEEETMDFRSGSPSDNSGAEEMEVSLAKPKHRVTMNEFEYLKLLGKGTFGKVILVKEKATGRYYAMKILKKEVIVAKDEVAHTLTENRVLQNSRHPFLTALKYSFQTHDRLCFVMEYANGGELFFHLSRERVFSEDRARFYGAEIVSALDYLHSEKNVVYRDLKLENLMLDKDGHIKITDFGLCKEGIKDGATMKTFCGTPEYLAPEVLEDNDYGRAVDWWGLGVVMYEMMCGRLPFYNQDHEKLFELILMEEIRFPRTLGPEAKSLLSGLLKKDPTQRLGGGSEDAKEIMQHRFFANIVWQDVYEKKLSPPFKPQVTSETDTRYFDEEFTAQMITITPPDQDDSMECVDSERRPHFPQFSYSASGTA

Compound: Oc1c2ccccc2c2c3c(cccc13)N=N2
- inhibition [1]: Active
- inhibition [2]: Active
- inhibition [3]: Active
- inhibition (BMMC [4]): Active

- inhibition [7]: Dose-dependent effect
- inhibition [8]: Dose-dependent effect
- inhibition [10]: Dose-dependent effect
- fold change (FC) [22]: 1.3
- inhibition [29]: Active
Compound: COc1ccc(-c2coc3cc(O)ccc3c2=O)cc1 [FORMONONETIN]
- inhibition (BMMC [5]): Dose-dependent effect
- inhibition (INH) [6]: 25.1%
- inhibition [9]: Dose-dependent effect
- inhibition (BMMC [11]): Dose-dependent effect
- inhibition (INH) [12]: 23.1%
- inhibition [13]: Active
- Activity [14]: Non-toxic
- inhibition [15]: Active
- inhibition (BMMC [16]): Dose-dependent effect
- inhibition (INH) [17]: 9.2%
- inhibition [18]: Dose-dependent effect
- inhibition (BMMC [19]): Dose-dependent effect
- inhibition (INH) [20]: 7.1%
- fold change (FC) [21]: 1.5
- inhibition (BMMC [23]): Dose-dependent effect
- inhibition (INH) [24]: 27.1%
- inhibition [25]: Dose-dependent effect
- inhibition (BMMC [26]): Dose-dependent effect
- inhibition (INH) [27]: 27.4%
- inhibition [28]: Active
- inhibition [30]: Dose-dependent effect
- inhibition (BMMC [31]): Dose-dependent effect
- fold change (FC) [32]: 1.3
- fold change (FC) (Osteoblast): 1.2
- inhibition (BMMC [33]): Dose-dependent effect
